Broadly, the inhibition is the relative decrease from the control value, in per cent. For orientation: pIC50 means the IC50 on a negative log10 scale, so that one unit is a factor of ten.

pIC50: −log10 of the molar value. The source made the active and inactive calls. The calls are words filed in the database; no cut-off is given here.

For the first assay, the species on record is Bos taurus. The following applies: 100 uM.
Consider `CS(=O)(=O)Nc1ccc([N+](=O)[O-])cc1Oc1ccccc1` [NIMESULIDE], for which the inhibition turned out to be 14%.

For another assay, the target named is Heat shock protein beta-1 (Homo sapiens) (UniProt P04792). As to the kind of experiment: Inhibition of HSP27 (unknown origin) assessed as increase in DTT-induced insulin B chain aggregation at 10 uM incubated for 5 mins prior to DTT-treatment measured after 30 mins by spectrophotometric analysis relative to control.
Chain of Heat shock protein beta-1 (Homo sapiens) (P04792 whole entry): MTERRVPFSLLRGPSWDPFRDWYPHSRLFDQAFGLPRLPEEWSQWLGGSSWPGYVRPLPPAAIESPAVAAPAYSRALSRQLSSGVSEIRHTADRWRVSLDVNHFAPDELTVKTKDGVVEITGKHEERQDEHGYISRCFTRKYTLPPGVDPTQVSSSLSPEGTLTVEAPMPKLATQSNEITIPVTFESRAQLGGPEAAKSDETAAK
Details: not given
`Cc1ccc(C)c(COc2cc(NC(=O)c3ccc(I)cc3)ccc2N(C)S(C)(=O)=O)c1`: the inhibition is 28%.

As to `COc1ccc(C(=O)Nc2ccc(N(C)S(C)(=O)=O)c(OCc3cc(C)ccc3C)c2)cc1`, the inhibition is 30%.

Consider `CS(=O)(=O)Nc1ccc([N+](=O)[O-])cc1Oc1ccccc1` [NIMESULIDE], for which the inhibition entry was “inactive”.

The target is the same in the next assay. As to the kind of experiment: Inhibition of HSP27 (unknown origin) assessed as increase in DTT-induced insulin B chain aggregation at 5 uM incubated for 5 mins prior to DTT-treatment measured after 30 mins by spectrophotometric analysis relative to control.
Details: not given
Regarding `Cc1ccc(C)c(COc2cc(NC(=O)C3CCCCC3)ccc2N(C)S(C)(=O)=O)c1`, the inhibition stood at 29%.

The subject of a further assay is SK-BR-3. As to the kind of experiment: Antiproliferative activity against human SKBR3 cells after 48 hrs by MTT assay. The conditions noted are these: SK-BR-3, 48 h. Format: functional, cell-based. In outline:
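MTT assay on SKBR-3 cells (RPMI 1640, 10% heat-inactivated FBS, 37 °C, 5% CO2), seeded 24 h before dosing, then exposed 48 h to a concentration series in DMSO (final ≤0.1%) with vehicle-matched controls. Afterwards 0.5 mg/mL MTT for 2 h, formazan dissolved in DMSO, A570 read, six replicates. IC50 from nonlinear regression.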
A general note: Tetrazolium dyes change colour on reduction, which living cells bring about.
With `COc1ccc(OC)c(COc2cc(NC(=O)c3ccc(OC)c(OC)c3)ccc2NS(C)(=O)=O)c1`, the pIC50 is 7.96.

Molecule `COc1ccc(C(=O)Nc2ccc(NS(C)(=O)=O)c(OCc3cc(OC)ccc3OC)c2)cc1` showed a pIC50 of 7.87.

Turning to `Cc1ccc(C(F)(F)F)cc1COc1cc(NC(=O)c2ccc3c(c2)OCO3)ccc1N(C)S(C)(=O)=O`, the negative-log IC50 (pIC50) is 4.83.

`COc1ccc(C(=O)Nc2ccc(N(C)S(=O)(=O)C(F)(F)F)c(OCc3cc(C)ccc3C)c2)cc1` showed a pIC50 of 5.27.

For `COc1ccc(OC)c(COc2cc(NC(=O)c3ccc(Br)cc3)ccc2NS(C)(=O)=O)c1`, the pIC50 was 8.02.

In the case of `COc1ccc(OC)c(COc2cc(NC(=O)c3ccc4c(c3)OCO4)ccc2N(C)S(C)(=O)=O)c1`, the pIC50 is 8.12. This pIC50 and that of the molecule before are within 0.2 log units of each other.

As for `CN(c1ccc(NC(=O)c2ccc3c(c2)OCO3)cc1OCc1cc(Cl)ccc1Cl)S(C)(=O)=O`, the pIC50 was 5.55.

Regarding `CN(c1ccc(NC(=O)c2ccc3ccccc3c2)cc1OCc1cc(Cl)ccc1Cl)S(C)(=O)=O`, the pIC50 is 5.66.

Take `COc1ccc(OC)c(COc2cc(NC(=O)c3ccc4c(c3)OCO4)ccc2NS(C)(=O)=O)c1`: the pIC50 is 7.45.

As for `COc1ccc(OC)c(COc2cc(NC(=O)c3ccc4ccccc4c3)ccc2NS(C)(=O)=O)c1`, the pIC50 is 7.88.

In turn, `COc1ccc(OC)c(COc2cc(NC(=O)c3ccc4ccccc4c3)ccc2N(C)S(=O)(=O)C(F)(F)F)c1` showed a pIC50 of 6.70.

`Cc1ccc(C(F)(F)F)cc1COc1cc(NC(=O)c2ccc(I)cc2)ccc1N(C)S(C)(=O)=O`: the pIC50 is 5.46.

For `CCCCCCOc1cc(NC(=O)c2ccc(OC)c(OC)c2)ccc1N(C)S(C)(=O)=O`, the pIC50 is 4.00. This pIC50 is 1.46 log units lower than that of the molecule before.

In turn, `CCCCCCOc1cc(NC(=O)c2ccc3c(c2)OCO3)ccc1N(C)S(C)(=O)=O` showed a pIC50 of 4.54.

`COc1ccc(C(=O)Nc2ccc(N(C)S(C)(=O)=O)c(OCc3cc(C(F)(F)F)ccc3C)c2)cc1OC` had a pIC50 of 4.77.

The molecule `CCCCCCOc1cc(NC(=O)c2ccc(I)cc2)ccc1N(C)S(C)(=O)=O` had a pIC50 of 4.90.

`COc1ccc(C(=O)Nc2ccc(N(C)S(C)(=O)=O)c(OCc3cc(C(F)(F)F)ccc3C)c2)cc1` had a negative logarithm of the IC50 (pIC50) of 5.69.

In turn, `COc1ccc(C(=O)Nc2ccc(N(C)S(=O)(=O)C(F)(F)F)c(OCc3cc(C)ccc3C)c2)cc1OC` had a pIC50 of 4.41.

For `COc1ccc(OC)c(COc2cc(NC(=O)c3ccc(I)cc3)ccc2NS(C)(=O)=O)c1`, the pIC50 was 7.93.

As to `Cc1ccc(C(F)(F)F)cc1COc1cc(NC(=O)c2ccc(Br)cc2)ccc1N(C)S(C)(=O)=O`, the pIC50 is 5.02.

Take `Cc1ccc(C)c(COc2cc(NC(=O)c3ccc4c(c3)OCO4)ccc2N(C)S(=O)(=O)C(F)(F)F)c1`: the pIC50 was 4.66. Against the preceding molecule, the pIC50 is 0.36 log units lower.

On to `CCCCCCOc1cc(NC(=O)c2ccc(OC)cc2)ccc1N(C)S(C)(=O)=O`, for which the pIC50 is 4.70.

`Cc1ccc(C)c(COc2cc(NC(=O)c3ccc(Br)cc3)ccc2N(C)S(=O)(=O)C(F)(F)F)c1` had a pIC50 of 4.44.

Molecule `Cc1ccc(C)c(COc2cc(NC(=O)c3ccc4ccccc4c3)ccc2N(C)S(=O)(=O)C(F)(F)F)c1` had a pIC50 of 4.38. The pIC50 values of the last two molecules are within 0.2 log units of each other.

For the molecule `Cc1ccc(C)c(COc2cc(NC(=O)c3ccc(I)cc3)ccc2N(C)S(=O)(=O)C(F)(F)F)c1`, the pIC50 is 4.87.

Take `Cc1ccc(C(F)(F)F)cc1COc1cc(NC(=O)c2ccc3ccccc3c2)ccc1N(C)S(C)(=O)=O`: the pIC50 was 4.74. The pIC50 values of the last two molecules are within 0.2 log units of each other.

On to `COc1ccc(OC)c(COc2cc(NC(=O)c3ccc4c(c3)OCO4)ccc2N(C)S(=O)(=O)C(F)(F)F)c1`, for which the pIC50 is 6.15.

In turn, `COc1ccc(OC)c(COc2cc(NC(=O)c3ccc(Br)cc3)ccc2N(C)S(C)(=O)=O)c1` showed a pIC50 of 8.45.

`COc1ccc(OC)c(COc2cc(NC(=O)c3ccc(Br)cc3)ccc2N(C)S(=O)(=O)C(F)(F)F)c1` showed a negative logarithm of the IC50 (pIC50) of 6.33.

`CN(c1ccc(NC(=O)c2ccc(Br)cc2)cc1OCc1cc(Cl)ccc1Cl)S(C)(=O)=O` had a negative-log IC50 (pIC50) of 5.64.

As for `COc1ccc(OC)c(COc2cc(NC(=O)c3ccc4ccccc4c3)ccc2N(C)S(C)(=O)=O)c1`, the negative-log IC50 (pIC50) was 7.78.

With `COc1ccc(C(=O)Nc2ccc(N(C)S(C)(=O)=O)c(OCc3cc(Cl)ccc3Cl)c2)cc1`, the pIC50 was 6.31.

Consider `CN(c1ccc(NC(=O)c2ccc(I)cc2)cc1OCc1cc(Cl)ccc1Cl)S(C)(=O)=O`, for which the pIC50 was 6.18.

For the molecule `COc1ccc(OC)c(COc2cc(NC(=O)c3ccc(I)cc3)ccc2N(C)S(=O)(=O)C(F)(F)F)c1`, the pIC50 was 6.29.

Turning to `CCCCCCOc1cc(NC(=O)c2ccc3ccccc3c2)ccc1N(C)S(C)(=O)=O`, the pIC50 is 4.19.

Molecule `COc1ccc(OC)c(COc2cc(NC(=O)c3ccc(OC)c(OC)c3)ccc2N(C)S(=O)(=O)C(F)(F)F)c1` gave a pIC50 of 6.26.

The molecule `COc1ccc(OC)c(COc2cc(NC(=O)c3ccc(OC)c(OC)c3)ccc2N(C)S(C)(=O)=O)c1` had a pIC50 of 8.58.

In turn, `CS(=O)(=O)Nc1ccc([N+](=O)[O-])cc1Oc1ccccc1` [NIMESULIDE] showed a pIC50 of 4.00. Against the preceding molecule, the pIC50 is 4.58 log units lower.

In turn, `CCCCCCOc1cc(NC(=O)c2ccc(Br)cc2)ccc1N(C)S(C)(=O)=O` had a negative-log IC50 (pIC50) of 4.40.

`COc1ccc(C(=O)Nc2ccc(N(C)S(=O)(=O)C(F)(F)F)c(OCc3cc(OC)ccc3OC)c2)cc1`: the pIC50 is 6.96.

On to `COc1ccc(C(=O)Nc2ccc(N(C)S(C)(=O)=O)c(OCc3cc(Cl)ccc3Cl)c2)cc1OC`, for which the pIC50 was 5.43.

The values above are taken from ChEMBL document CHEMBL2396529, “Synthesis and anticancer mechanism investigation of dual Hsp27 and tubulin inhibitors” (J Med Chem, 2013).
